Experimental data reported in ChEMBL document CHEMBL4715704, “Design, synthesis and biological evaluation of novel L-ascorbic acid-conjugated pentacyclic triterpene derivatives as potential influenza virus entry inhibitors” (Eur J Med Chem, 2016).
Calls of active or inactive are those of the source. The rule behind the calls is not given here.

What was measured:
Influenza A virus [1] = experiment: Antiviral activity against Influenza A virus A/WSN/33(H1N1) infected in MDCK cells assessed as s reduction in cytopathic effect after 40 hrs incubation by CellTiter-Glo assay relative to control; format: functional, A/WSN/1933(H1N1)
Summary of the method: (§1)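 MDCK cells seeded in 96-well plates and grown overnight, then infected with A/WSN/33 (H1N1) at MOI 0.1. Cells were kept in DMEM with 1% FBS, test compound, 2 µg/mL TPCK-trypsin and 1% DMSO final. After 40 h, cell viability was read by CellTiter-Glo luminescence to measure CPE reduction.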

Influenza A virus [2] = experiment: Antiviral activity against Influenza A virus A/WSN/33(H1N1) infected in MDCK cells assessed as s reduction in cytopathic effect after 40 hrs incubation by CellTiter-Glo assay; format: functional, organism-based; conditions: A/WSN/1933(H1N1); summary of the method: as §1
[3] = Cytotoxicity against MDCK cells after 40 hrs incubation by CellTiter-Glo assay; format: cell-based, Canis lupus familiaris; conditions: dog
Summary of the method: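 Uninfected MDCK cells were grown overnight in 96-well plates in 1% FBS medium. They were exposed to increasing compound concentrations for 40 h, and viability was read by CellTiter-Glo luminescence.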

Influenza A virus [4] = experiment: Antiviral activity against Influenza A virus A/WSN/33(H1N1)) infected in MDCK cells assessed as inhibition rate by pretreated virus at 50 uM; format: functional, A/WSN/1933(H1N1); parameters: scale not given: the % may be the effect or the level left
Influenza A virus [5] = experiment: Antiviral activity against Influenza A virus A/WSN/33(H1N1)) infected in MDCK cells assessed as inhibition of virus infection at early stage after 2 hrs post infection by time of addition assay; format: functional, organism-based; conditions: A/WSN/1933(H1N1)
Summary of the method: (§2)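 Cells were seeded in 6-well plates at 5 × 10^5 per well 24 h before infection and kept at 37 °C, 5% CO2. They were infected with WSN at MOI 1. Compound was present during 0-10, 0-2, 2-5, 5-8 or 8-10 h post infection. Lysates were Western-blotted for viral NP, with GAPDH probed and DMSO as control.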

Influenza A virus [6] = experiment: Antiviral activity against Influenza A virus A/WSN/33(H1N1)) infected in MDCK cells assessed as suppression of viral genome replication after 8 to 10 hrs post infection by time of addition assay; format: functional, organism-based; conditions: A/WSN/1933(H1N1), time 8-10 hrs; summary of the method: as §2
Influenza A virus [7] = experiment: Antiviral activity against Influenza A virus A/WSN/33(H1N1)) infected in MDCK cells assessed as inhibition rate at 50 uM by co-treatment assay; format: functional, A/WSN/1933(H1N1); parameters: scale not given: the % may be the effect or the level left
Influenza A virus [8] = experiment: Antiviral activity against Influenza A virus A/WSN/33(H1N1)) infected in MDCK cells assessed as suppression of virion assembly and release after 8 to 10 hrs post infection by time of addition assay; format: functional, organism-based; conditions: A/WSN/1933(H1N1), time 8-10 hrs; summary of the method: as §2
[9] = Binding affinity to recombinant influenza A virus A hemagglutinin by SPR assay
Summary of the method: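 SPR used HA immobilized to about 16,000 RU. Compounds were injected as analytes at various concentrations in PBS-P running buffer (10 mM phosphate, 2.7 mM KCl, 137 mM NaCl, 0.05% P20, pH 4.5). Flow was 30 µL/min, with 60 s contact and 60 s dissociation, giving KD.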

Red blood cell = experiment: Inhibition of hemagglutinin in Influenza A virus A/WSN/33(H1N1)) assessed as reduction in virus-induced agglutination of chicken red blood cells pretreated for 1 hr followed by further incubated for 1 hr; format: cell-based; conditions: Influenza A virus (A/WSN/1933(H1N1))
Summary of the method: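 Haemagglutination inhibition: compound was 3-fold serially diluted in saline and mixed with an equal volume of WSN virus (2 HA units) in V-bottom wells. Freshly prepared chicken RBC (1% v/v in saline) were added and incubated at room temperature. cRBC aggregation was scored visually, with anti-HA antibody as comparator.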

Influenza A virus [10] = experiment: Antiviral activity against Influenza A virus A/WSN/33(H1N1)) infected in MDCK cells assessed as suppression of viral genome translation after 8 to 10 hrs post infection by time of addition assay; format: functional, organism-based; conditions: A/WSN/1933(H1N1), time 8-10 hrs; summary of the method: as §2

| Structure (SMILES) | inhibition (INH) (Influenza A virus [1]) [%] | EC50 (Influenza A virus [2]) [µM] | CC50 at 40 h [3] [µM] | further results |
| --- | --- | --- | --- | --- |
| CCOC(=O)C1=C[C@@H](OC(CC)CC)[C@H](NC(C)=O)[C@@H](N)C1.O=P(O)(O)O [OSELTAMIVIR PHOSPHATE] | 86.5 | 12.5 | > 200 |  |
| CC(C)[C@@H]1CC[C@]2(C(=O)NC[C@H](O)[C@H]3OC(=O)C(O)=C3O)CC[C@]3(C)[C@H](CC[C@@H]4[C@@]5(C)CC[C@H](O)C(C)(C)[C@@H]5CC[C@]43C)[C@@H]12 | 84.4 | 35.6 | > 200 |  |
| CC1(C)CC[C@]2(C(=O)NC[C@H](O)[C@H]3OC(=O)C(OCc4ccccc4)=C3OCc3ccccc3)[C@H](O)C[C@]3(C)C(=CC[C@@H]4[C@@]5(C)CC[C@H](O)C(C)(C)[C@@H]5CC[C@]43C)[C@@H]2C1 | 71.1 | 30.3 | > 200 |  |
| CC1(C)CC[C@]2(C(=O)NCc3cn(C[C@H](O)[C@H]4OC(=O)C(OCc5ccccc5)=C4OCc4ccccc4)nn3)[C@H](O)C[C@]3(C)C(=CC[C@@H]4[C@@]5(C)CC[C@H](O)C(C)(C)[C@@H]5CC[C@]43C)[C@@H]2C1 | 87 | 56.6 | > 200 |  |
| CC1(C)CC[C@]2(C(=O)NC[C@H](O)[C@H]3OC(=O)C(O)=C3O)CC[C@]3(C)C(=CC[C@@H]4[C@@]5(C)CC[C@H](O)C(C)(C)[C@@H]5CC[C@]43C)[C@@H]2C1 |  |  | 41.9 |  |
| COC1=C(OC)[C@@H]([C@@H](O)Cn2cc(CNC(=O)[C@]34CC[C@@H](C)[C@H](C)[C@H]3C3=CC[C@@H]5[C@@]6(C)CC[C@H](O)C(C)(C)[C@@H]6CC[C@@]5(C)[C@]3(C)C[C@H]4O)nn2)OC1=O |  |  | 52.5 |  |
| CC1(C)CC[C@]2(C(=O)NCc3cn(C[C@H](O)[C@H]4OC(=O)C(O)=C4O)nn3)[C@H](O)C[C@]3(C)C(=CC[C@@H]4[C@@]5(C)CC[C@H](O)C(C)(C)[C@@H]5CC[C@]43C)[C@@H]2C1 |  |  | 59.3 |  |
| CC1(C)CC[C@]2(C(=O)NC[C@H](O)[C@H]3OC(=O)C(O)=C3O)[C@H](O)C[C@]3(C)C(=CC[C@@H]4[C@@]5(C)CC[C@H](O)C(C)(C)[C@@H]5CC[C@]43C)[C@@H]2C1 |  |  | 29.7 |  |
| C[C@H]1[C@H](C)CC[C@]2(C(=O)NCc3cn(C[C@H](O)[C@H]4OC(=O)C(O)=C4O)nn3)[C@H](O)C[C@]3(C)C(=CC[C@@H]4[C@@]5(C)CC[C@H](O)C(C)(C)[C@@H]5CC[C@]43C)[C@H]12 |  |  | 41.1 |  |
| C=C(C)[C@@H]1CC[C@]2(C(=O)NCc3cn(C[C@H](O)[C@H]4OC(=O)C(OCc5ccccc5)=C4OCc4ccccc4)nn3)CC[C@]3(C)[C@H](CC[C@@H]4[C@@]5(C)CC[C@H](O)C(C)(C)[C@@H]5CC[C@]43C)[C@@H]12 | 89.6 | 8.7 | > 200 | Activity (Influenza A virus [4]): 87%; Activity (Influenza A virus [5]): Active; Activity (Influenza A virus [6]): Active; Activity (Influenza A virus [7]): 75%; Activity (Influenza A virus [8]): Active; Kd [9]: 3.76 µM; inhibition (Red blood cell): Dose-dependent effect; Activity (Influenza A virus [10]): Active |
| CC1(C)CC[C@]2(C(=O)NCc3cn(C[C@H](O)[C@H]4OC(=O)C(OCc5ccccc5)=C4OCc4ccccc4)nn3)CC[C@]3(C)C(=CC[C@@H]4[C@@]5(C)CC[C@H](O)C(C)(C)[C@@H]5CC[C@]43C)[C@@H]2C1 | 91.3 | 19.2 | > 200 |  |
| C=C(C)[C@@H]1CC[C@]2(C(=O)NC[C@H](O)[C@H]3OC(=O)C(OCc4ccccc4)=C3OCc3ccccc3)CC[C@]3(C)[C@H](CC[C@@H]4[C@@]5(C)CC[C@H](O)C(C)(C)[C@@H]5CC[C@]43C)[C@@H]12 | 89.6 | 23.7 | > 200 |  |
| COC1=C(OC)[C@@H]([C@@H](O)Cn2cc(CNC(=O)[C@]34CCC(C)(C)C[C@H]3C3=CC[C@@H]5[C@@]6(C)CC[C@H](O)C(C)(C)[C@@H]6CC[C@@]5(C)[C@]3(C)CC4)nn2)OC1=O |  |  | 19.6 |  |
| C[C@H]1[C@H](C)CC[C@]2(C(=O)NCc3cn(C[C@H](O)[C@H]4OC(=O)C(OCc5ccccc5)=C4OCc4ccccc4)nn3)CC[C@]3(C)C(=CC[C@@H]4[C@@]5(C)CC[C@H](O)C(C)(C)[C@@H]5CC[C@]43C)[C@H]12 | 90.8 | 25.7 | > 200 |  |
| C[C@H]1[C@H](C)CC[C@]2(C(=O)NC[C@H](O)[C@H]3OC(=O)C(OCc4ccccc4)=C3OCc3ccccc3)CC[C@]3(C)C(=CC[C@@H]4[C@@]5(C)CC[C@H](O)C(C)(C)[C@@H]5CC[C@]43C)[C@H]12 | 88.1 | 26.4 | > 200 |  |
| C=C(C)[C@@H]1CC[C@@]2(C(=O)NCc3cn(C[C@H](O)[C@H]4OC(=O)C(OC)=C4OC)nn3)[C@H]1[C@H]1CC[C@@H]3[C@@]4(C)CC[C@H](O)C(C)(C)[C@@H]4CC[C@@]3(C)[C@]1(C)C[C@H]2O |  |  | 43.9 |  |
| C=C(C)[C@@H]1CC[C@]2(C(=O)NCc3cn(C[C@H](O)[C@H]4OC(=O)C(O)=C4O)nn3)CC[C@]3(C)[C@H](CC[C@@H]4[C@@]5(C)CC[C@H](O)C(C)(C)[C@@H]5CC[C@]43C)[C@@H]12 | 93.1 | 41.3 | > 200 | Kd [9]: 8.04 µM |
| COC1=C(OC)[C@@H]([C@@H](O)Cn2cc(CNC(=O)[C@]34CCC(C)(C)C[C@H]3C3=CC[C@@H]5[C@@]6(C)CC[C@H](O)C(C)(C)[C@@H]6CC[C@@]5(C)[C@]3(C)C[C@H]4O)nn2)OC1=O |  |  | 5.6 |  |
| CC1(C)CC[C@]2(C(=O)NCc3cn(C[C@H](O)[C@H]4OC(=O)C(O)=C4O)nn3)CC[C@]3(C)C(=CC[C@@H]4[C@@]5(C)CC[C@H](O)C(C)(C)[C@@H]5CC[C@]43C)[C@@H]2C1 |  |  | 46.8 |  |
| CC1(C)CC[C@]2(C(=O)NC[C@H](O)[C@H]3OC(=O)C(OCc4ccccc4)=C3OCc3ccccc3)CC[C@]3(C)C(=CC[C@@H]4[C@@]5(C)CC[C@H](O)C(C)(C)[C@@H]5CC[C@]43C)[C@@H]2C1 | 81.9 | 25.3 | > 200 |  |
